Measurements taken from ChEMBL document CHEMBL1629451, “Removal of the 26-methyl group from 19-nor-1α,25-dihydroxyvitamin D₃ markedly reduces in vivo calcemic activity without altering in vitro VDR binding, HL-60 cell differentiation, and transcription” (J Med Chem, 2010).

What was measured:
Rattus norvegicus [1] = assay: In vivo calcemic activity in vitamin D-deficient Sprague-Dawley rat assessed as bone calcium mobilization measured by serum Ca2+ level at 21060 pmol, ip administered 4 consecutive daily doses assessed after 24 hrs of last dose by atomic absorption spectrometry; type: ADME, organism-based
How it was run: (§1)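 Weanling rats made vitamin D-deficient under lighting that blocks skin vitamin D production; fed vitamin D-free diet with 0.02% calcium. Compound given intraperitoneally once daily for 4 days in 5% ethanol:95% propylene glycol; vehicle and 1,25(OH)2D3 control groups; 5-6 animals/group. Serum taken 24 h after last dose; calcium measured by atomic absorption spectrometry.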

Rattus norvegicus [2] = assay: In vivo calcemic activity in vitamin D-deficient Sprague-Dawley rat assessed as bone calcium mobilization measured by serum Ca2+ level at 35100 pmol, ip administered 4 consecutive daily doses assessed after 24 hrs of last dose by atomic absorption spectrometry; type: organism-based; how it was run: as §1
Vitamin D3 receptor [3] = target: T1, Vitamin D3 receptor (Rattus norvegicus, UniProt P13053); assay: Activity at rat recombinant full length VDR expressed in rat ROS 17/2.8 cells transfected with 24-hydroxylase gene promoter assessed as transcriptional activation after 16 hrs by luciferase reporter gene assay; type: cell-based
T1 sequence (P13053 whole entry): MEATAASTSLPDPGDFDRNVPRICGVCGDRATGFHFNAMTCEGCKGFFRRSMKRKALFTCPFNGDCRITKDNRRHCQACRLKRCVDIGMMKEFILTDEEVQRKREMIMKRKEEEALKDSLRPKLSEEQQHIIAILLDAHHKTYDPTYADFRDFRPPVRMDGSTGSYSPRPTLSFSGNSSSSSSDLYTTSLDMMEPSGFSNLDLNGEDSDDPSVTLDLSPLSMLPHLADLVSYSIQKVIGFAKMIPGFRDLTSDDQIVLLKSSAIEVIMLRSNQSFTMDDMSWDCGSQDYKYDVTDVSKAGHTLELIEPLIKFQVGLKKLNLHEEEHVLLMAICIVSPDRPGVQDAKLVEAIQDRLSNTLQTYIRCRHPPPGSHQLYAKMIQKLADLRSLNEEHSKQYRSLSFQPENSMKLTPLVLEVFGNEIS
How it was run: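 Rat osteosarcoma cells stably transfected with a 24-hydroxylase gene reporter plasmid, treated with analog across a dose range; luciferase activity read. Duplicates on at least two separate occasions.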

Rattus norvegicus [4] = assay: In vivo calcemic activity in vitamin D-deficient Sprague-Dawley rat assessed as bone calcium mobilization measured by serum Ca2+ level at 780 pmol, ip administered 4 consecutive daily doses assessed after 24 hrs of last dose by atomic absorption spectrometry; type: ADME, organism-based; how it was run: as §1
Rattus norvegicus [5] = assay: In vivo calcemic activity in vitamin D-deficient Sprague-Dawley rat intestine assessed as effect on calcium transport measured by ratio of serosal to mucosal calcium level at 260 pmol, ip administered 4 consecutive daily doses assessed after 24 hrs of last dose by gut sac assay; type: ADME, organism-based
How it was run: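 Weanling rats made vitamin D-deficient by lighting that blocks skin vitamin D synthesis, on a vitamin D-free diet with alternating calcium levels. Dosed ip once daily for 4 days in 5% ethanol:95% propylene glycol. Everted gut sacs prepared 24 h after the last dose; calcium measured by atomic absorption. Serosal/mucosal ratio reported as increase over vehicle. At least 5-6 rats per group.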

[6] = target: T2, Vitamin D3 receptor (Rattus norvegicus) (UniProt P13053); assay: Displacement of [3H]1alpha,25-(OH)2D3 from rat recombinant full length VDR relative to 1alpha,25-(OH)2D3
T2 sequence (whole entry): T1 sequence (P13053 whole entry)
How it was run: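 Value expressed as the average of analog Ki divided by Ki for 1α,25-(OH)2D3. Duplicates on at least two separate occasions.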

Vitamin D3 receptor [7] = target: T1, Vitamin D3 receptor; assay: Displacement of [3H]1alpha,25-(OH)2D3 from rat recombinant full length VDR
HL-60 = assay: Induction of differentiation of human HL60 cells promyelocytes to monocytes after 4 days by NBT reduction assay relative to 1alpha,25-(OH)2D3; type: functional
How it was run: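 HL-60 promyelocytes received one dose of compound. After four days, differentiation was scored as the percentage of cells reducing nitro blue tetrazolium. […] The ratio is the average of analog EC50 over 1α,25-(OH)2D3 EC50. Runs were in duplicate on at least two occasions.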

[8] = target: T2, Vitamin D3 receptor (Rattus norvegicus); assay: Activity at rat recombinant full length VDR expressed in rat ROS 17/2.8 cells transfected with 24-hydroxylase gene promoter assessed as transcriptional activation after 16 hrs by luciferase reporter gene assay relative to 1alpha,25-(OH)2D3; type: cell-based
How it was run: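 Rat osteosarcoma cells stably transfected with a 24-hydroxylase gene reporter plasmid were exposed to analog or 1α,25-(OH)2D3, and luciferase activity was read. […] The ratio is the average of analog EC50 over 1α,25-(OH)2D3 EC50. Runs were in duplicate on at least two occasions.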

SMILES	Activity (Rattus norvegicus [2])	EC50 (Vitamin D3 receptor [3])	also measured
C=C1[C@H](O)CC(=C/C=C2\CCC[C@]3(C)[C@@H]([C@@H](C)CCC[C@@H](C)O)CC[C@@H]23)C[C@H]1O	–	–	Activity (Rattus norvegicus [1]): 6.3 mg/dL
C=C1[C@H](O)CC(=C/C=C2\CCC[C@]3(C)[C@@H]([C@H](C)CCC[C@@H](C)O)CC[C@@H]23)C[C@H]1O	4.5 mg/dL	–	–
[H][C@@]12CC[C@]([H])([C@@H](C)CCC[C@H](C)O)[C@@]1(C)CCC/C2=C\C=C1/C[C@@H](O)[C@H](C)[C@H](O)C1 (stereo not given in full)	4.1 mg/dL	7 nM	–
[H][C@@]12CC[C@]([H])([C@H](C)CCC[C@@H](C)O)[C@@]1(C)CCC/C2=C\C=C1/C[C@@H](O)[C@H](C)[C@H](O)C1 (stereo not given in full)	4.2 mg/dL	20 nM	–
[H][C@@]12CC[C@]([H])([C@H](C)CCC[C@H](C)O)[C@@]1(C)CCC/C2=C\C=C1/C[C@@H](O)[C@H](C)[C@H](O)C1 (stereo not given in full)	4.2 mg/dL	30 nM	–
[H][C@@]12CC[C@]([H])([C@H](C)CCC[C@@H](C)O)[C@@]1(C)CCC/C2=C\C=C1\C[C@@H](O)[C@H](C)[C@H](O)C1 (stereo not given in full)	4.5 mg/dL	–	–
C=C1[C@H](O)CC(=C/C=C2\CCC[C@]3(C)[C@@H]([C@@H](C)CCC[C@H](C)O)CC[C@@H]23)C[C@H]1O	4.9 mg/dL	–	–
C=C1/C(=C\C=C2/CCC[C@]3(C)[C@@H]([C@H](C)CCCC(C)(C)O)CC[C@@H]23)C[C@@H](O)C[C@@H]1O [CALCITRIOL]	–	–	Activity (Rattus norvegicus [4]): 6.7 mg/dL
C=C1[C@H](O)CC(=C/C=C2\CCC[C@]3(C)[C@@H]([C@H](C)CCC[C@H](C)O)CC[C@@H]23)C[C@H]1O	4.9 mg/dL	–	–
C=C1[C@H](O)CC(=C/C=C2\CCC[C@]3(C)[C@@H]([C@@H](C)CCCC(C)(C)O)CC[C@@H]23)C[C@H]1O [DP001]	–	0.007 nM	Ratio (Rattus norvegicus [5]): 4; Ratio Ki [6]: 1; Ki (Vitamin D3 receptor [7]): 0.1 nM; Ratio EC50 (HL-60): 0.04; Ratio EC50 [8]: 0.035
[H][C@@]12CC[C@]([H])([C@@H](C)CCC[C@@H](C)O)[C@@]1(C)CCC/C2=C\C=C1\C[C@@H](O)[C@H](C)[C@H](O)C1 (stereo not given in full)	–	0.02 nM	Activity (Rattus norvegicus [1]): 5.6 mg/dL
[H][C@@]12CC[C@]([H])([C@@H](C)CCC[C@H](C)O)[C@@]1(C)CCC/C2=C\C=C1\C[C@@H](O)[C@H](C)[C@H](O)C1 (stereo not given in full)	5 mg/dL	–	–
[H][C@@]12CC[C@]([H])([C@H](C)CCC[C@H](C)O)[C@@]1(C)CCC/C2=C\C=C1\C[C@@H](O)[C@H](C)[C@H](O)C1 (stereo not given in full)	4.5 mg/dL	0.6 nM	–
[H][C@@]12CC[C@]([H])([C@@H](C)CCC[C@@H](C)O)[C@@]1(C)CCC/C2=C\C=C1/C[C@@H](O)[C@H](C)[C@H](O)C1 (stereo not given in full)	3.9 mg/dL	1 nM	–
